≈ marks a conversion by molar mass, not a printed value.
Key:
Candida albicans [1] = assay: Antifungal activity against Candida albicans ATCC 10231 after 48 hrs by broth microdilution technique; format: functional; conditions: ATCC 10231, 48 h
In short: (§1)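 Yeasts were tested by CLSI broth microdilution in RPMI-1640 buffered to pH 7.0 with MOPS, with compound from 250 down to 0.98 in DMSO stocks. Trays were held at 30 °C in a moist, dark chamber. MIC100, the lowest concentration giving total visual inhibition against the growth control, was read by eye at 48 h.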

Saccharomyces cerevisiae = assay: Antifungal activity against Saccharomyces cerevisiae ATCC 9763 after 48 hrs by broth microdilution technique; format: functional; conditions: ATCC 9763, 48 h; in short: as §1
Cryptococcus neoformans [2] = assay: Antifungal activity against Cryptococcus neoformans ATCC 32264 after 48 hrs by broth microdilution technique; format: functional; conditions: ATCC 32264, 48 h; in short: as §1
Aspergillus fumigatus = assay: Antifungal activity against Aspergillus fumigatus ATCC 26934 after 48 hrs by broth microdilution technique; format: functional; conditions: ATCC 26934, 48 h
In short: (§2)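 Moulds and dermatophytes were run by CLSI broth microdilution in MOPS-buffered RPMI-1640 at pH 7.0. Aspergillus was incubated at 30 °C and dermatophytes at 28–30 °C, in a moist, dark chamber. MIC100, the lowest concentration with no visible growth, was read visually at a time set by growth of the control fungus.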

Aspergillus flavus = assay: Antifungal activity against Aspergillus flavus ATCC 9170 after 48 hrs by broth microdilution technique; format: functional; conditions: ATCC 9170, 48 h; in short: as §2
Aspergillus niger = assay: Antifungal activity against Aspergillus niger ATCC 9029 after 48 hrs by broth microdilution technique; format: functional; conditions: ATCC 9029, 48 h; in short: as §2
Nannizzia gypsea = assay: Antifungal activity against Microsporum gypseum CCC 115 after 48 hrs by broth microdilution technique; format: functional; conditions: CCC 115, 48 h; in short: as §2
Trichophyton rubrum = assay: Antifungal activity against Trichophyton rubrum CCC 113 after 48 hrs by broth microdilution technique; format: functional; conditions: CCC 113, 48 h
[3] = test system: Trichophyton mentagrophytes; assay: Antifungal activity against Trichophyton mentagrophytes ATCC 9972 after 48 hrs by broth microdilution technique; format: functional; conditions: ATCC 9972, 48 h; in short: as §2
Candida albicans [4] = assay: Antifungal activity against Candida albicans CCC 125 after 48 hrs by broth microdilution technique; format: functional; conditions: CCC 125, 48 h
Candida albicans [5] = assay: Antifungal activity against Candida albicans CCC 126 after 48 hrs by broth microdilution technique; format: functional; conditions: CCC 126, 48 h
Candida albicans [6] = assay: Antifungal activity against Candida albicans CCC 127 after 48 hrs by broth microdilution technique; format: functional; conditions: CCC 127, 48 h
Candida albicans [7] = assay: Antifungal activity against Candida albicans CCC 128 after 48 hrs by broth microdilution technique; format: functional; conditions: CCC 128, 48 h
Candida albicans [8] = assay: Antifungal activity against Candida albicans CCC 129 after 48 hrs by broth microdilution technique; format: functional; conditions: CCC 129, 48 h
Candida albicans [9] = assay: Antifungal activity against Candida albicans CCC 130 after 48 hrs by broth microdilution technique; format: functional; conditions: CCC 130, 48 h
Nakaseomyces glabratus = assay: Antifungal activity against Candida glabrata CCC 115 after 48 hrs by broth microdilution technique; format: functional; conditions: CCC 115, 48 h
Candida parapsilosis = assay: Antifungal activity against Candida parapsilosis CCC 124 after 48 hrs by broth microdilution technique; format: functional; conditions: Lodderomyces parapsilosis, CCC 124, 48 h
Pichia kudriavzevii = assay: Antifungal activity against Candida krusei CCC 117 after 48 hrs by broth microdilution technique; format: functional; conditions: CCC 117, 48 h
Candida tropicalis = assay: Antifungal activity against Candida tropicalis CCC 131 after 48 hrs by broth microdilution technique; format: functional; conditions: CCC 131, 48 h
Cryptococcus neoformans [10] = assay: Antifungal activity against Cryptococcus neoformans IM 983040 after 48 hrs by broth microdilution technique; format: functional; conditions: IM 983040, 48 h
In short: (§3)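 C. neoformans was tested by 96-well RPMI-1640 microdilution, with DMSO-matched growth and sterility control wells. Plates were incubated 48 h at 30 °C in a moist, dark chamber and read at OD405. % inhibition = 100 − (CTW − SCW)/(GCW − SCW), in duplicate. For the clinical isolates, MIC80 and MIC50 are the lowest concentrations giving 80% and 50% inhibition.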

Cryptococcus neoformans [11] = assay: Antifungal activity against Cryptococcus neoformans IM 972724 after 48 hrs by broth microdilution technique; format: functional; conditions: IM 972724, 48 h; in short: as §3
Cryptococcus neoformans [12] = assay: Antifungal activity against Cryptococcus neoformans IM 042074 after 48 hrs by broth microdilution technique; format: functional; conditions: IM 042074, 48 h; in short: as §3
Cryptococcus neoformans [13] = assay: Antifungal activity against Cryptococcus neoformans IM 983036 after 48 hrs by broth microdilution technique; format: functional; conditions: IM 983036, 48 h; in short: as §3
Cryptococcus neoformans [14] = assay: Antifungal activity against Cryptococcus neoformans IM 00319 after 48 hrs by broth microdilution technique; format: functional; conditions: IM 00319, 48 h; in short: as §3
Cryptococcus neoformans [15] = assay: Antifungal activity against Cryptococcus neoformans IM 972751 after 48 hrs by broth microdilution technique; format: functional; conditions: IM 972751, 48 h; in short: as §3
Cryptococcus neoformans [16] = assay: Antifungal activity against Cryptococcus neoformans ATCC 32264 at 31.2 ug/ml after 48 hrs; format: functional; conditions: ATCC 32264, 48 h; in short: as §3
Candida albicans [17] = assay: Antifungal activity against Candida albicans CCC 130 after 24 hrs by broth microdilution technique; conditions: CCC 130, 24 h

Clc1ccc2nc(-c3ccncc3)ccc2c1
MIC (Candida albicans [1]): > 250 µg/mL | MIC (Saccharomyces cerevisiae): > 250 µg/mL | MFC (Cryptococcus neoformans [2]): 250 µg/mL (≈ 1040 µM) | MIC (Cryptococcus neoformans [2]): 125 µg/mL (≈ 519 µM) | MIC (Aspergillus fumigatus): > 250 µg/mL | MIC (Aspergillus flavus): > 250 µg/mL | MIC (Aspergillus niger): > 250 µg/mL | MFC (Nannizzia gypsea): 125 µg/mL (≈ 519 µM) | MIC (Nannizzia gypsea): 125 µg/mL (≈ 519 µM) | MFC (Trichophyton rubrum): 125 µg/mL (≈ 519 µM) | MIC (Trichophyton rubrum): 125 µg/mL (≈ 519 µM) | MFC [3]: 125 µg/mL (≈ 519 µM) | MIC [3]: 125 µg/mL (≈ 519 µM)

Cc1ccc2nc(-c3ccncc3)ccc2c1
MFC (Candida albicans [1]): 250 µg/mL (≈ 1130 µM) | MIC (Candida albicans [1]): 125 µg/mL (≈ 567 µM) | MIC50 (Candida albicans [1]): 15.6 µg/mL (≈ 70.8 µM) | MIC80 (Candida albicans [1]): 31.2 µg/mL (≈ 142 µM) | MFC (Saccharomyces cerevisiae): 125 µg/mL (≈ 567 µM) | MIC (Saccharomyces cerevisiae): 62 µg/mL (≈ 281 µM) | MFC (Cryptococcus neoformans [2]): 125 µg/mL (≈ 567 µM) | MIC (Cryptococcus neoformans [2]): 62 µg/mL (≈ 281 µM) | MIC50 (Cryptococcus neoformans [2]): 7.8 µg/mL (≈ 35.4 µM) | MIC80 (Cryptococcus neoformans [2]): 31.2 µg/mL (≈ 142 µM) | MFC (Aspergillus fumigatus): 125 µg/mL (≈ 567 µM) | MIC (Aspergillus fumigatus): 62 µg/mL (≈ 281 µM) | MFC (Aspergillus flavus): 125 µg/mL (≈ 567 µM) | MIC (Aspergillus flavus): 62 µg/mL (≈ 281 µM) | MFC (Aspergillus niger): 250 µg/mL (≈ 1130 µM) | MIC (Aspergillus niger): 125 µg/mL (≈ 567 µM) | MFC (Nannizzia gypsea): 62 µg/mL (≈ 281 µM) | MIC (Nannizzia gypsea): 62 µg/mL (≈ 281 µM) | MFC (Trichophyton rubrum): 62 µg/mL (≈ 281 µM) | MIC (Trichophyton rubrum): 62 µg/mL (≈ 281 µM) | MFC [3]: 62 µg/mL (≈ 281 µM) | MIC [3]: 62 µg/mL (≈ 281 µM) | MIC50 (Candida albicans [4]): 31.2 µg/mL (≈ 142 µM) | MIC80 (Candida albicans [4]): 125 µg/mL (≈ 567 µM) | MIC50 (Candida albicans [5]): 31.2 µg/mL (≈ 142 µM) | MIC80 (Candida albicans [5]): 62.5 µg/mL (≈ 284 µM) | MIC50 (Candida albicans [6]): 31.2 µg/mL (≈ 142 µM) | MIC80 (Candida albicans [6]): 125 µg/mL (≈ 567 µM) | MIC50 (Candida albicans [7]): 31.2 µg/mL (≈ 142 µM) | MIC80 (Candida albicans [7]): 125 µg/mL (≈ 567 µM) | MIC50 (Candida albicans [8]): 62.5 µg/mL (≈ 284 µM) | MIC80 (Candida albicans [8]): 125 µg/mL (≈ 567 µM) | MIC80 (Candida albicans [9]): 125 µg/mL (≈ 567 µM) | MIC50 (Nakaseomyces glabratus): 7.8 µg/mL (≈ 35.4 µM) | MIC80 (Nakaseomyces glabratus): 15.6 µg/mL (≈ 70.8 µM) | MIC50 (Candida parapsilosis): 7.8 µg/mL (≈ 35.4 µM) | MIC80 (Candida parapsilosis): 31.2 µg/mL (≈ 142 µM) | MIC50 (Pichia kudriavzevii): 31.2 µg/mL (≈ 142 µM) | MIC80 (Pichia kudriavzevii): 62.5 µg/mL (≈ 284 µM) | MIC50 (Candida tropicalis): 15.6 µg/mL (≈ 70.8 µM) | MIC80 (Candida tropicalis): 125 µg/mL (≈ 567 µM) | MIC50 (Cryptococcus neoformans [10]): 7.8 µg/mL (≈ 35.4 µM) | MIC80 (Cryptococcus neoformans [10]): 31.2 µg/mL (≈ 142 µM) | MIC50 (Cryptococcus neoformans [11]): 15.6 µg/mL (≈ 70.8 µM) | MIC80 (Cryptococcus neoformans [11]): 31.2 µg/mL (≈ 142 µM) | MIC50 (Cryptococcus neoformans [12]): 15.6 µg/mL (≈ 70.8 µM) | MIC80 (Cryptococcus neoformans [12]): 31.2 µg/mL (≈ 142 µM) | MIC50 (Cryptococcus neoformans [13]): 31.2 µg/mL (≈ 142 µM) | MIC80 (Cryptococcus neoformans [13]): 62.5 µg/mL (≈ 284 µM) | MIC50 (Cryptococcus neoformans [14]): 15.6 µg/mL (≈ 70.8 µM) | MIC80 (Cryptococcus neoformans [14]): 31.2 µg/mL (≈ 142 µM) | MIC50 (Cryptococcus neoformans [15]): 7.8 µg/mL (≈ 35.4 µM) | MIC80 (Cryptococcus neoformans [15]): 31.2 µg/mL (≈ 142 µM) | inhibition at 31.2 µg/mL (Cryptococcus neoformans [16]): 80% | MIC50 (Candida albicans [17]): 62.5 µg/mL (≈ 284 µM)

C(=C\c1ccc2ccccc2n1)/c1cccnc1
MFC (Candida albicans [1]): > 250 µg/mL | MIC (Candida albicans [1]): 250 µg/mL (≈ 1080 µM) | MFC (Saccharomyces cerevisiae): > 250 µg/mL | MIC (Saccharomyces cerevisiae): 250 µg/mL (≈ 1080 µM) | MFC (Cryptococcus neoformans [2]): 250 µg/mL (≈ 1080 µM) | MIC (Cryptococcus neoformans [2]): 125 µg/mL (≈ 538 µM) | MFC (Aspergillus fumigatus): > 250 µg/mL | MIC (Aspergillus fumigatus): 125 µg/mL (≈ 538 µM) | MFC (Aspergillus flavus): > 250 µg/mL | MIC (Aspergillus flavus): 125 µg/mL (≈ 538 µM) | MFC (Aspergillus niger): > 250 µg/mL | MIC (Aspergillus niger): 125 µg/mL (≈ 538 µM) | MFC (Nannizzia gypsea): 250 µg/mL (≈ 1080 µM) | MIC (Nannizzia gypsea): 62 µg/mL (≈ 267 µM) | MFC (Trichophyton rubrum): 250 µg/mL (≈ 1080 µM) | MIC (Trichophyton rubrum): 62 µg/mL (≈ 267 µM) | MFC [3]: 250 µg/mL (≈ 1080 µM) | MIC [3]: 62 µg/mL (≈ 267 µM)

CN(C/C=C/C#CC(C)(C)C)Cc1cccc2ccccc12 [TERBINAFINE]
MIC (Candida albicans [1]): 1.95 µg/mL (≈ 6.69 µM) | MIC (Saccharomyces cerevisiae): 3.9 µg/mL (≈ 13.4 µM) | MIC (Cryptococcus neoformans [2]): 0.49 µg/mL (≈ 1.68 µM) | MIC (Aspergillus fumigatus): 0.98 µg/mL (≈ 3.36 µM) | MIC (Aspergillus flavus): 0.98 µg/mL (≈ 3.36 µM) | MIC (Aspergillus niger): 1.96 µg/mL (≈ 6.73 µM) | MIC (Nannizzia gypsea): 0.04 µg/mL (≈ 0.137 µM) | MIC (Trichophyton rubrum): 0.01 µg/mL (≈ 0.0343 µM) | MIC [3]: 0.03 µg/mL (≈ 0.103 µM)

Clc1ccc2nc(-c3cccnc3)ccc2c1
MIC (Candida albicans [1]): > 250 µg/mL | MIC (Saccharomyces cerevisiae): > 250 µg/mL | MFC (Cryptococcus neoformans [2]): 125 µg/mL (≈ 519 µM) | MIC (Cryptococcus neoformans [2]): 62 µg/mL (≈ 258 µM) | MIC (Aspergillus fumigatus): > 250 µg/mL | MIC (Aspergillus flavus): > 250 µg/mL | MIC (Aspergillus niger): > 250 µg/mL | MFC (Nannizzia gypsea): 125 µg/mL (≈ 519 µM) | MIC (Nannizzia gypsea): 31 µg/mL (≈ 129 µM) | MFC (Trichophyton rubrum): 125 µg/mL (≈ 519 µM) | MIC (Trichophyton rubrum): 31 µg/mL (≈ 129 µM) | MFC [3]: 125 µg/mL (≈ 519 µM) | MIC [3]: 31 µg/mL (≈ 129 µM)

Source: ChEMBL document CHEMBL2157922, “Synthesis and antifungal activity of diverse C-2 pyridinyl and pyridinylvinyl substituted quinolines” (2012)
